From ChEMBL document CHEMBL4261545, “Extraction of antioxidant and antiproliferative ingredients from fruits of Rubus chingii Hu by active tracking guidance” (Medchemcomm, 2017)
In brackets after ≈: the same amount, converted by molar mass. Activity calls are given as the source filed them. The calls are words filed in the database; no cut-off is given here.

Legend:
A549 [1] = test: Cytotoxicity against human A549 cells after 24 hrs by MTT assay; type: functional, cell-based
Method in brief: (§1)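 Cells grown in DMEM with 10% heat-inactivated FBS, penicillin and streptomycin at 37 °C, 5% CO2. Seeded 5×10^4 cells per well and treated 24 h after seeding. Samples dissolved in DMSO and diluted in medium, final DMSO under 0.1% (v/v). After 24 h exposure, MTT (0.5 mg mL-1) was added for 4 h at 37 °C and absorbance read at 490 nm. Inhibition % = (1 − ODsample/ODcontrol)×100, run in triplicate.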

Bel-7402 [2] = test: Cytotoxicity against human Bel7402 cells after 24 hrs by MTT assay; type: functional, cell-based; method in brief: as §1
HepG2 [3] = test: Cytotoxicity against human HepG2 cells after 24 hrs by MTT assay; type: functional, cell-based; method in brief: as §1
MCF7 [4] = test: Cytotoxicity against human MCF7 cells after 24 hrs by MTT assay; type: functional, cell-based; method in brief: as §1
A549 [5] = test: Cytotoxicity against human A549 cells assessed as inhibition of cell proliferation at 100 ug/ml after 24 hrs by MTT assay relative to control; type: functional
Method in brief: (§2)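 Cells (from the CAS cell bank) were grown in DMEM with 10% heat-inactivated FBS, penicillin and streptomycin at 37 °C under 5% CO2. They were seeded at 5×10^4 cells/well and treated 24 h later. Samples were dissolved in DMSO and diluted in medium (final DMSO <0.1%) for 24 h. MTT (0.5 mg/mL) was added for 4 h at 37 °C and A490 read. Inhibition = (1 − OD sample/OD control)×100, in triplicate.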

HepG2 [6] = test: Cytotoxicity against human HepG2 cells assessed as inhibition of cell proliferation at 100 ug/ml after 24 hrs by MTT assay relative to control; type: functional; method in brief: as §2
MCF7 [7] = test: Cytotoxicity against human MCF7 cells assessed as inhibition of cell proliferation at 100 ug/ml after 24 hrs by MTT assay relative to control; type: functional; method in brief: as §2
Bel-7402 [8] = test: Cytotoxicity against human Bel7402 cells assessed as inhibition of cell proliferation at 100 ug/ml after 24 hrs by MTT assay relative to control; type: functional; conditions: for inhibition at 100 µg/mL: Bel-7402, 24 h; method in brief: as §1
MCF7 [9] = test: Induction of morphological changes in human MCF7 cells after 24 hrs by phase contrast microscopic method; type: functional, cell-based
Method in brief: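 MCF-7 cells were kept in DMEM with 10% heat-inactivated FBS at 37 °C, 5% CO2, exposed to compound for 24 h, then examined for morphological changes by phase-contrast microscopy.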

SMILES | Activity (A549 [1]) | Activity (Bel-7402 [2]) | Activity (HepG2 [3]) | Activity (MCF7 [4]) | inhibition (A549 [5]) | inhibition (HepG2 [6]) | inhibition (MCF7 [7]) | inhibition (Bel-7402 [8]) | inhibition at 100 µg/mL (Bel-7402 [8]) [%] | inhibition at 100 µg/mL (A549 [5]; A549, 24 h) [%] | IC50 (A549 [1]; A549, 24 h) [µg/mL] | inhibition at 100 µg/mL (HepG2 [6]; HepG2, 24 h) [%] | inhibition at 100 µg/mL (MCF7 [7]; MCF7, 24 h) [%] | IC50 (Bel-7402 [2]; Bel-7402, 24 h) [µg/mL] | IC50 (HepG2 [3]; HepG2, 24 h) [µg/mL] | Activity (MCF7 [9]) | IC50 (MCF7 [4]; MCF7, 24 h) [µg/mL]
CC[C@H](CC[C@@H](C)[C@H]1CC[C@H]2[C@@H]3CC=C4C[C@@H](O[C@@H]5O[C@H](CO)[C@@H](O)[C@H](O)[C@H]5O)CC[C@]4(C)[C@H]3CC[C@]12C)C(C)C | Dose-dependent effect | Dose-dependent effect | Dose-dependent effect | Dose-dependent effect |  |  |  |  |  |  |  |  |  |  |  |  | 
C[C@@]12CCC[C@@](C)(C(=O)O)[C@H]1CC[C@@]13C[C@@H](CC[C@H]12)[C@](O)(CO)C3 | Dose-dependent effect | Dose-dependent effect | Dose-dependent effect | Dose-dependent effect |  |  |  |  |  |  |  |  |  |  |  |  | 
O=c1[nH]cc(F)c(=O)[nH]1 |  |  |  |  | Active | Active | Active | Active |  |  |  |  |  |  |  |  | 
CC1(C)CC[C@]2(C(=O)O)CC[C@]3(C)C(=CC[C@@H]4[C@@]5(C)CC[C@H](O)C(C)(C)[C@@H]5CC[C@]43C)[C@@H]2C1 [OLEANOLIC_ACID] | Dose-dependent effect | Dose-dependent effect | Dose-dependent effect | Dose-dependent effect |  |  |  |  | 55.2 |  |  |  |  |  |  |  | 
C[C@@H]1CC[C@]2(C(=O)O)CC[C@]3(C)C(=CC[C@@H]4[C@@]5(C)C[C@@H](O)[C@H](O)C(C)(C)[C@@H]5CC[C@]43C)[C@@H]2[C@]1(C)O [TOMENTIC ACID] | Dose-dependent effect | Dose-dependent effect | Dose-dependent effect | Dose-dependent effect |  |  |  |  | 80.2 | 72.4 | 62.4 (≈ 128 µM) | 82.8 | 91.8 | 54.2 (≈ 111 µM) | 40.6 (≈ 83 µM) | Active | 24.2 (≈ 49.6 µM)
